Compound activity as filed in PubChem.
PLC-gamma1 inh = PLC-gamma1 (human) inhibition, primary screen | inhibition, % at 12.2 µM | actives 0.84% (n = 370,000) | P19174 | purified PLC-gamma1, fluorogenic substrate, fluorescence; in the data active = inhibition above about 9.5%
DDE Tn7 FP inh = inhibitors of Tn7 peptide binding to human fibrin DD(E) | P02675 | FP displacement of FITC-Tn7 peptide from fibrin DD(E); 0% = median of compound wells per plate | inhibition, % at 8.3 µM | actives 0.13% (n = 370,000) | AID 720508;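 active = inhibition above the mean of compounds falling within the control limits plus 3 SD of them, cut at about 14% in these data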;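 note: 0% = plate median of compound wells and 100% = 10 µM Aha-Tn7 peptide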
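Test system – human fibrin DD(E) · Times – 10 min preincubation, 3 h with tracer, room temperature · Detection – fluorescence polarization of the labelled Tn7 tracer · Measure – percent inhibition normalized to high-control wells · Benchmarks – high control wells with 10 µM unlabelled Aha-Tn7 peptide (full inhibition) · Repeats – singlicate testing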
PLC-beta3 inh = inhibitors of human phospholipase C beta3. inhibition, % at 12.2 µM. Q01970. actives 0.18% (n = 370,000). Purified PLC-beta3, fluorogenic substrate, fluorescence. AID 720704; in the data active = inhibition above about 11%;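 note: 0% = median of compound wells on plate and 100% = full blocker control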
Tn6 DDE FP = DD(E)-Tn6 binding inhibition, primary FP screen | P02675 | actives 0.21% (n = 370,000) | Fibrin DD(E) TRITC-Tn6 fluorescence polarization displacement | inhibition, % at 8.3 µM | AID 720509;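 active = inhibition above a per-campaign cutoff: mean of compounds within control limits plus 3 SD, cut at about 15% in these data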;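 note: 0% = median of all compound wells on the plate and 100% = blocking peptide control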
NRP1-CendR mod = NRP-1/CendR interaction modulation; inhibition, % at 25 µM; O14786; actives 0.85% (n = 360,000); FAM-RPARPAR peptide binding to NRP-1, fluorescence polarization; AID 602438;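 active = inhibition or corrected inhibition above about 18%, plus a signal ratio from 0.5 to 1.5, limit read from the data, passing the limit was not always enough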
proKLK7 act = activates the human kallikrein-7 zymogen | purified proKLK7, EDANS-DABCYL substrate fluorescence; 100% is mature enzyme control, 0% vehicle | activation, % at 7 µM | actives 0.9% (n = 370,000) | P49862;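 active = activation above the mean of all tested compounds plus 3 SD, computed per campaign excluding outliers beyond control limits, cut at about 13% in these data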
DDE Tn6 FP ctr = counter-screen hit for Tn6 peptide-fibrin DD(E) binding disruption. inhibition, % at 8.3 µM. actives 2% (n = 680). shares compounds with Tn6 DDE FP. TRITC-Tn6 fluorescence polarization displacement; 0% = median of compound wells, not DMSO;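 active = inhibition above the mean of test compounds lying between the control limits plus 3 SD of those, cut at about 14% in these data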;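 note: 0% = median of compound wells and 100% = wells with Aha-Tn7 blocking peptide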
DDE Tn6 confirm = confirmation of inhibitors of Tn6 binding to human fibrin DD(E). inhibition, % at 8.3 µM. actives 10% (n = 680). FP displacement of TRITC-Tn6 peptide from DD(E); 0% = per-plate median of test wells. AID 720631. shares compounds with Tn6 DDE FP;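 active = inhibition above the mean of compounds lying within the control limits plus 3 SD, cut at about 16% in these data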;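 note: 100% = high control wells holding a competing inhibitor peptide at 10 µM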
* hit, by the source's call; i = inactive; / = no result given; + = active, no number. An excerpt weighted towards active compounds, which were near 3% of everything screened.

SMILES	PLC-gamma1 inh	DDE Tn7 FP inh	PLC-beta3 inh	Tn6 DDE FP	NRP1-CendR mod	proKLK7 act	DDE Tn6 FP ctr	DDE Tn6 confirm
Cc1ccc(-c2cc(C(=O)NN=Cc3cccc(Oc4ccccc4)c3)[nH]n2)cc1C	2.4	0.8	3.9	19.1*	/	0.3	3.9	-0.1
CCn1c(=O)c2ccccc2n2c(SCC(=O)N3CCCc4ccccc43)nnc12	-2.8	1.9	-1.4	15.4*	1.6	-0.2	-4.0	-5.0
COc1ccccc1/C=C(/C(=O)OCC(=O)Nc1ccccc1C)c1ccccc1	3.5	-4.8	0.9	-2.4	-5.0	0.0	/	/
COc1ccccc1C(=O)NC1CCCCN(Cc2cccc(F)c2)C1=O (configuration not stated)	-0.1	6.4	-1.0	12.1	/	-0.5	/	/
Cc1ccccc1NC(=O)c1ccccc1NC(=O)c1ccco1	2.4	4.3	0.1	16.5*	-7.2	0.4	2.1	2.9
CC(C)(C)NC(=O)C(c1cccnc1)N(C(=O)c1cnc[nH]1)c1ccc(C(C)(C)C)cc1 (configuration not stated)	4.6	-1.6	3.3	3.6	/	/	/	/
O=C(C1CCCN(S(=O)(=O)c2ccc(Br)s2)C1)N1CCN(Cc2ccccc2)CC1 (configuration not stated)	-1.3	-1.6	-2.1	-1.8	/	1.3	/	/
Cc1nn(-c2ccc(Cl)cc2)c(=O)c2ccccc12	-0.8	-8.8	-2.2	1.5	-26.7	-0.7	/	/
CCOC(=O)CNC(=O)Nc1cccc(Cl)c1C	-1.7	-1.0	-0.5	51.6*	-1.7	-0.1	1.3	-3.7
Cc1ccc(C(C)C)c(OCCNCc2ccccc2)c1	3.0	-6.8	2.3	-6.3	4.9	0.5	/	/
COC(=O)[C@]12C=CCN1[C@H](c1ccccc1)c1c(c3ccccc3n1S(=O)(=O)c1ccc(C)cc1)C2	-18.7	-8.5	-26.5	18.8*	/	-0.5	1.8	3.7
CCCCCCCCN1C(=O)[C@@H](CC(=O)NCCCOC)C[C@@]2(C(=O)OC)C1=C[C@H](C(C)C)O[C@@H]2C1CC1	4.7	-6.3	3.2	2.6	/	0.3	/	/
CCNC(=S)NNC(=O)CSc1nnc(-c2ccccc2)n1-c1ccc(Cl)cc1	0.3	-5.0	1.8	-1.8	/	-0.2	/	/
CCCCCCCCN1C(=O)[C@@H](CC(=O)N2CCCCC2)C[C@@]2(C(=O)OC)C1=C[C@H](C(C)C)O[C@@H]2C1CC1	0.1	-1.6	1.9	-2.4	/	-0.3	/	/
O=S(=O)(Nc1cccc(-c2cn3cccnc3n2)c1)c1ccc(-c2ccccc2)cc1	-287.0	-2.7	-349.3	20.3*	-4.2	-11.8	1.3	-6.0
c1ccc(Oc2ccccc2-c2cc(NCCc3cccnc3)n3nccc3n2)cc1	-236.6	0.0	-327.6	16.7*	8.6	-10.0	1.0	0.2
COC(=O)COC(=O)c1ccc(Oc2nc(OC)nc(N(C)C)n2)cc1	5.5	-9.2	2.6	20.6*	18.0	0.3	0.4	4.0
CC1=CN2C(=N)/C(=C/c3ccc([N+](=O)[O-])o3)C(=O)N=C2S1	-54.2	-5.4	-66.4	20.1*	136.2	-0.2	-11.6	-10.4
COc1ccc(-c2cc(C(=O)Nc3ccccc3)on2)cc1	4.0	-2.3	5.4	22.4*	10.7	0.5	3.3	-0.6
COc1ccc(C(=O)c2ccsc2N)cc1	-43.4	3.5	-70.0	19.3*	142.8	-0.1	-6.1	-8.4
NC(N)=N/N=C/c1ccccc1OC(F)F	1.0	1.1	-2.8	17.1*	-1.9	-0.1	-1.2	-0.6
O=C(COc1ccc2ccccc2c1)NCCc1ccc2c(c1)OCCO2	5.7	-1.4	-1.2	17.7*	-8.2	0.4	-1.5	-9.9
O=Cc1ccc(N2N=C(c3ccccc3)CC2c2ccccc2)cc1 (configuration not stated)	-394.9	3.7	i	3.9	-7.4	-41.0	/	/
